Molecules are shown by their SMILES. Calls of active or inactive are those of the source. The rule behind the calls is not given here.

For one experiment, the target named is T1, Dopamine beta-hydroxylase (Bos taurus, UniProt P15101).
T1 sequence (P15101 whole entry): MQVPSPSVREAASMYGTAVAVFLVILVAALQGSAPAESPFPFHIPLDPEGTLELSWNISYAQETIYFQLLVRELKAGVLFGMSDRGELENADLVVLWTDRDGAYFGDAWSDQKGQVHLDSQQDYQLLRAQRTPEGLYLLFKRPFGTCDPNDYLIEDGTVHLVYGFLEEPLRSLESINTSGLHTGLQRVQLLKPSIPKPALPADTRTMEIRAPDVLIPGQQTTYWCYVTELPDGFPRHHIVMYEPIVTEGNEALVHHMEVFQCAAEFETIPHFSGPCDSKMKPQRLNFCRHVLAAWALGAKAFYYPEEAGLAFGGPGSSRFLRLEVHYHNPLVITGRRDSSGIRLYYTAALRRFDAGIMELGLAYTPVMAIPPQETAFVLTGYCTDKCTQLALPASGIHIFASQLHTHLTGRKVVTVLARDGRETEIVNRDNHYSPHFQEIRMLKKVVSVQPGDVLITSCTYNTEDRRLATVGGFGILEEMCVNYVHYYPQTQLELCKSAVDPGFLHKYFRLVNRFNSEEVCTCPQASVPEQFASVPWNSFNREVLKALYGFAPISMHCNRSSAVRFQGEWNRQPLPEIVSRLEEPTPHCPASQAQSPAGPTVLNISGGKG
The experiment is described as follows: KI value was determined from plots of 1/kinact(observed) vs 1/[inhibitor]. In a few lines:
(§1)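 Homogeneous bovine DBH (specific activity 30-42 units/mg at pH 5.0) was used in 50 mM sodium acetate at pH 5.0 and ionic strength 0.2, with 1 mg/mL catalase, 10 μM Cu²⁺ and 10 mM ascorbic acid at 37 °C. O₂ was held at 0.24 mM, so kinact values are apparent. kinact(observed) came from log % activity remaining vs time. KI and kinact came from 1/kinact(obs) vs 1/[inhibitor] plots using at least four inhibitor concentrations. Values are mean ± SEM.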
Take `C#CC(CN)c1ccc(O)cc1` (stereo in doubt; (+\-)3) [listing 1 of 2 here]: the Ki was determined as 15.7 µM.

In the case of `C#CC(CN)c1ccc(O)cc1` (single isomer, unassigned; (-)) [listing 1 of 2 here], the Ki is 57 µM.

Turning to `Oc1ccc(CC2CC2)cc1`, the Ki amounted to 12000 µM.

Another experiment has as its target T1, Dopamine beta-hydroxylase. The experiment is described as follows: KI value was determined from plots of 1/kinact(observed) vs 1/[inhibitor]; Apparent values at pH 5.0, 0.24 mM O2.
Consider `C=C(CN)c1ccc(O)cc1`, for which the Ki came out at 520 µM.

The target of another experiment is T1, Dopamine beta-hydroxylase. The experiment is described as follows: KI value was determined from plots of 1/kinact(observed) vs 1/[inhibitor]; e denotes 'Minimal time dependent inactivation'. The gist of the method:
as §1
As for `C=CC(CN)c1ccccc1` (centres undefined), the Ki result was “Inactive”.

In the case of `C=CC(CN)c1ccc(O)cc1` (centres undefined), the Ki entry is given as “Inactive”.

On to `C#CC(CN)c1ccccc1` (centres undefined), for which the Ki result was “Inactive”.

Turning to `C#CC(CN)c1ccc(O)cc1` (stereo in doubt; (+)3) [listing 1 of 2 here], the Ki entry is recorded as “Inactive”.

Consider `C=CC(CN)c1cccc(O)c1` (centres undefined), for which the Ki entry is on record as “Inactive”.

On to `C#CC(CN)c1cccc(O)c1` (centres undefined), for which the Ki result was “Inactive”.

The next experiment addresses T2, Dopamine beta-hydroxylase (Bos taurus) (UniProt P15101).
T2 sequence (whole entry): T1 sequence (P15101 whole entry)
The experiment is described as follows: Kinact value is determined from a plot of log(percent enzyme activity remaining) vs times. In a few lines:
as §1
As for `C=C(CN)c1cccs1`, the K inact was determined as 0.124 min⁻¹.

The compound `C#CC(CN)c1ccc(O)cc1` (stereo in doubt; (+\-)3) [listing 2 of 2 here] yielded a K inact of 0.023 min⁻¹.

The compound `Oc1ccc(CC2CC2)cc1` came in with a K inact of 1.8 min⁻¹.

`C#CC(CN)c1ccc(O)cc1` (single isomer, unassigned; (-)) [listing 2 of 2 here] gave a K inact of 0.184 min⁻¹.

A further experiment addresses T2, Dopamine beta-hydroxylase (Bos taurus). The experiment can be described thus: Kinact value is determined from a plot of log(percent enzyme activity remaining) vs times; Apparent values at pH 5.0, 0.24 mM O2.
Regarding `C=C(CN)c1ccc(O)cc1`, the K inact came out at 0.81 min⁻¹.

The next experiment shares this target. The experiment is described as follows: Kinact value is determined from a plot of log(percent enzyme activity remaining) vs times; e denotes 'Minimal time dependent inactivation'. In a few lines: as §1
Consider `C=CC(CN)c1ccccc1` (centres undefined), for which the K inact result was “inactive”.

On to `C#CC(CN)c1ccc(O)cc1` (stereo in doubt; (+)3) [listing 2 of 2 here], for which the K inact result is “inactive”.

Regarding `C=CC(CN)c1ccc(O)cc1` (centres undefined), the K inact entry was “inactive”.

With `C#CC(CN)c1ccccc1` (centres undefined), the K inact entry was “inactive”.

On to `C=CC(CN)c1cccc(O)c1` (centres undefined), for which the K inact entry was “inactive”.

Turning to `C#CC(CN)c1cccc(O)c1` (centres undefined), the K inact entry is “inactive”.

For the next experiment the target is unchanged. The experiment can be described thus: Kis value for the affinity towards homogenous bovine dopamine beta-hydroxylase (DBH). In a few lines: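 Competitive inhibition constant was measured against tyramine substrate without fumarate, using homogeneous bovine DBH (30-42 units/mg at pH 5.0). Conditions were pH 5.0, ionic strength 0.2, 50 mM sodium acetate, 1 mg/mL catalase, 10 μM Cu²⁺, 10 mM ascorbate and 37 °C. Kis was obtained by kinetic fitting and is reported as mean ± SEM.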
`C=CC(CN)c1ccccc1` (centres undefined) had a Kis of 670 µM.

Compound `C#CC(CN)c1ccc(O)cc1` (stereo in doubt; (+\-)3) [listing 2 of 2 here] returned a Kis of 13.6 µM.

`C#CC(CN)c1ccc(O)cc1` (stereo in doubt; (+)3) [listing 2 of 2 here] showed a Kis of 7.9 µM.

Compound `C=CC(CN)c1ccc(O)cc1` (centres undefined) came in with a Kis of 82 µM.

The compound `C#CC(CN)c1ccccc1` (centres undefined) displayed a Kis of 160 µM.

`C=CC(CN)c1cccc(O)c1` (centres undefined) showed a Kis of 1270 µM.

Consider `C#CC(CN)c1ccc(O)cc1` (single isomer, unassigned; (-)) [listing 2 of 2 here], for which the Kis turned out to be 33.9 µM.

Compound `C#CC(CN)c1cccc(O)c1` (centres undefined) registered a Kis of 190 µM.

For the origin of these results see ChEMBL document CHEMBL1124234, “Beta-substituted phenethylamines as high-affinity mechanism-based inhibitors of dopamine beta-hydroxylase” (J Med Chem, 1988).
